We go through one compound from PMC9727797 (Molecular Biology of the Cell, 2022).

Test [1] addresses T1, KIF15-N420 (Homo sapiens, UniProt Q9NS87).
T1 sequence (Q9NS87 1-420 limits assumed): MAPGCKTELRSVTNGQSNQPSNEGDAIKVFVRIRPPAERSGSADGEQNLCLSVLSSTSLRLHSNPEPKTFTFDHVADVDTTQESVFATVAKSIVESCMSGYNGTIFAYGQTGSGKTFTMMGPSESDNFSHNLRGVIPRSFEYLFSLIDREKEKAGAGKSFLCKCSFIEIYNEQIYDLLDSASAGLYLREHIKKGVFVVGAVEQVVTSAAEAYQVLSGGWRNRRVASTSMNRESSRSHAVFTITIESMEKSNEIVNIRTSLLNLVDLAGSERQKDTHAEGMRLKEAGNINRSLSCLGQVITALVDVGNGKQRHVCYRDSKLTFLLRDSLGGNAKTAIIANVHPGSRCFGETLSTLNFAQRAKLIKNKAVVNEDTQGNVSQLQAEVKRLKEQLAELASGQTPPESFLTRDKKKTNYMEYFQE
Put plainly: Microtubule-dependent steady-state ATPase assay. Type of test: biochemical. The conditions noted are these: 2 mM ATP; for kcat, microtubule-dependent ATPase: fit ± 95% CI. An outline of the steps:
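Microtubule-dependent KIF15-N420 ATPase used an NADH-coupled read-out (A340, 25°C), with rates normalised to active motor concentration. ATP was held at 2 mM and microtubules varied over eight concentrations from 0 to 8 μM. Test compound was at 3, 5, 20 or 30 μM, with a DMSO control. Michaelis-Menten fits were weighted by 1/SEM, n = 6–9 per microtubule concentration. kcat and Km are given as fit ± 95% CI.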

Test [2] has as its target T1, KIF15-N420. Put plainly: ATP-dependent steady-state ATPase assay. The conditions noted are these: 30 μM compound, 3 μM microtubules, fit ± 95% confidence interval. Type of test: biochemical. An outline of the steps: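 KIF15-N420 ATPase measured by NADH-coupled assay, with absorbance at 340 nm followed over time at 25°C. Rates were divided by active motor concentration. ATP was varied, with microtubules held at 3 μM. Test compound was 30 μM, or an equal volume of DMSO. Michaelis-Menten fits were weighted by 1/SEM, with n = 5–7 per concentration. kcat and Km are reported as fit ± 95% confidence interval.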

Another test concerns KIRC-1 cells. Put plainly: Preanaphase spindle monopolarity, KIRC-1 cells. Type of test: cell-based, human. An outline of the steps: (§1)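 TP53–/– RPE-1 and KIRC-1 cells were grown in DMEM with 10% FBS, penicillin and streptomycin; KIRC-1 medium also contained 10 μM STLC. Cells on coverslips were treated overnight with increasing test-compound concentrations or DMSO. They were then methanol-fixed and stained for KIF15, tubulin and DNA. Preanaphase spindles were scored monopolar or bipolar, in triplicate with n = 100 per replicate (± SEM).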

The subject of a further test is RPE-1 cells. Put plainly: Live cell imaging of metaphase duration. Particulars: Munesib-1 50 µM, Fift-IN and GW108X 25 µM. Type of test: cell-based, human.
A further test concerns the target T2, Eg5 (Homo sapiens, UniProt P52732).
T2 sequence (P52732 1-1056): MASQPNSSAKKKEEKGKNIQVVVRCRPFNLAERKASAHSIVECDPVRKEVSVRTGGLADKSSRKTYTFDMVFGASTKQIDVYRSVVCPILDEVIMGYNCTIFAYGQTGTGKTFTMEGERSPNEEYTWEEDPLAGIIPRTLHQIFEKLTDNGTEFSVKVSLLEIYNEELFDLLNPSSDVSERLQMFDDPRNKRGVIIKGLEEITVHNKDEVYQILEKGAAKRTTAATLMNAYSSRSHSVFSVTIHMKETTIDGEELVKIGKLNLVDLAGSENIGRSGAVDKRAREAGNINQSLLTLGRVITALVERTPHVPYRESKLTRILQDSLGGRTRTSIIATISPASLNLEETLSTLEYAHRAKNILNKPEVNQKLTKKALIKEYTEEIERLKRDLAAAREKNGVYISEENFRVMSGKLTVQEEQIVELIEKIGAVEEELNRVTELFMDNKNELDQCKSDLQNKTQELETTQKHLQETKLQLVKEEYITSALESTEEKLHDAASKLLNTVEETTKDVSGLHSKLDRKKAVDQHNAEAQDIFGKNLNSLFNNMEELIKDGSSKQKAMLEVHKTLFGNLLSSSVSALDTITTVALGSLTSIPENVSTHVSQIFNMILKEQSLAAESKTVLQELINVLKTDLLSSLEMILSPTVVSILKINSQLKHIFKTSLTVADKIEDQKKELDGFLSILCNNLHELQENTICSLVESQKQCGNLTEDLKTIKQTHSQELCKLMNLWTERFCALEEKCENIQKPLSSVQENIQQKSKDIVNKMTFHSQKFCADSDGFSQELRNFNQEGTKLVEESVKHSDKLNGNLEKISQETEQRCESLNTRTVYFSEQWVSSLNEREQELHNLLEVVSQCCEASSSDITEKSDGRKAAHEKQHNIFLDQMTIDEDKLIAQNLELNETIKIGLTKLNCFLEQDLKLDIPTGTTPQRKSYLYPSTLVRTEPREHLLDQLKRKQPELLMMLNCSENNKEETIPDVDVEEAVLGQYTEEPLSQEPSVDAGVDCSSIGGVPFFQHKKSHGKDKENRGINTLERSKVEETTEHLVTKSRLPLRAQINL
Put plainly: Microtubule gliding assay, Eg5. In kind it is biochemical. Particulars: 24 µM Munesib-1 or 100 µM Fift-IN. Summed up: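 Gliding assays with other motors used His6-Eg5, His6-EGFP-HSET or K560 (truncated kinesin-1), with test compound at 24 µM or 100 µM. Frames were captured every 5 s for 1 min at 100×. Velocity was the distance travelled in 1 min, from ≥15 microtubules at each of three locations (n ≥ 50 per slide).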

In test [3] the target is T1, KIF15-N420. Put plainly: Enzyme-coupled ATPase assay, concentration response. Particulars: 2 mM ATP, 5 μM microtubules. Type of test: biochemical. An outline of the steps: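 Concentration response used the same NADH-coupled KIF15-N420 reaction (A340, 25°C), with 2 mM ATP and 5 μM microtubules at every test-compound concentration. Eight compound concentrations were tested. Curves were built from repeated measurements plotted as mean ± SEM.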

The test system of test [4] is KIF15 on spindle microtubules in RPE-1 cells. Nature of the test: KIF15 on metaphase spindles. In kind it is cell-based, human. The conditions noted are these: Fift-IN 25 µM, Munesib-1 50 µM. Summed up: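 RPE-1 cells on glass coverslips were treated overnight with test compound (25 or 50 µM) or DMSO in normal medium. Cells were fixed in 100% methanol at –20°C for 10 min. Staining used rabbit anti-KIF15 (1:2000, 1 h), FITC anti-α-tubulin (1:500, 30 min) and Hoechst 33342. Max-intensity z-projections were imaged.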

In a further test the test system is TP53–/– RPE-1 cells. Nature of the test: Preanaphase spindle morphology, RPE-1 cells. Type of test: cell-based, human. Particulars: increasing concentrations. Summed up:
as §1

For the next test, the system named is HeLa cells. Put plainly: Preanaphase spindle monopolarity, parental HeLa cells. Type of test: cell-based.

As for `COC(=O)c1ccc2c(c1)N(C)S(=O)(=O)c1cnc(SC)nc1-2` [Munesib-1, Methyl 6-methyl-2-(methylthio)-6H-benzo[c]pyrimido[4,5-e][1,2]thiazine-8-carboxylate 5,5-dioxide], the “kcat, microtubule-dependent ATPase” value at KIF15-N420 [1] (3 μM compound) stood at 8.5 ± 1 s^–1; on KIF15-N420 [1] (5 μM compound), 8.2 ± 3 s^–1; on KIF15-N420 [1] (30 μM compound) it was 11.6 ± 6 s^–1. The “mode of inhibition with respect to microtubules” value on KIF15-N420 [1] is given as “less conclusive”. Moreover, the “kcat, ATP-dependent ATPase” value on KIF15-N420 [2] is on record as 2.6 ± 0.4 s^–1. Also, the “effect on monopolar spindles compared with Fift-IN” value in the test on KIRC-1 cells (75 μM) is recorded as “comparatively modest”. For the same compound, the monopolar spindles result with KIRC-1 cells (75 μM) is “less than 70%”. The “monopolarity index relative to cells treated with DMSO” value in the test with KIRC-1 cells (increasing concentrations) is “concentration-dependent increase”. Further, the “metaphase duration (metaphase plate formation until anaphase onset)” value with RPE-1 cells was “no significant change in metaphase timing”. Also, the “inhibition of microtubule gliding, Eg5” value against Eg5 is on record as “neither substantially inhibited”. Further, at KIF15-N420 [3], inhibition was half-maximal at 2800 nM (IC50). In addition, in test [4], the “amount of KIF15 on metaphase spindle” value is “little effect”. For the same compound, in the test on TP53–/– RPE-1 cells, the “effect on spindle morphology” value is listed as “little effect on spindle morphology”. In the test with HeLa cells, the “effect on spindle assembly in parental line” value is recorded as “little effect on the parental HeLa line”.
